Test results as given in ChEMBL document CHEMBL4000142, “Probing the carboxyester side chain in controlled deactivation (-)-δ(8)-tetrahydrocannabinols” (J Med Chem, 2015).
Calls of active or inactive are those of the source. No cut-off for these calls is given here.

Tests used:
[1] = biological target: Cannabinoid receptor 2 (Homo sapiens, UniProt P34972); assay: Displacement of [3H]CP-55,940 from human CB2 receptor expressed in HEK293 cells by scintillation counting method; format: cell-based
Method in brief: (§1)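 Competition binding against [3H]CP-55,940. Membranes from rat brain (CB1) or from HEK293 cells expressing mouse or human CB2. IC50 from nonlinear regression, converted to Ki. Each experiment run in triplicate; Ki is the mean of three independent experiments.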

[2] = Metabolic stability in mouse plasma assessed as esterase-mediated compound hydrolysis by measuring compound half life by HPLC analysis; format: ADME
Method in brief: (§2)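 Compounds at 200 μM in mouse plasma, 37 °C, shaken at 100 rpm. Samples taken over time, diluted 1:4 in acetonitrile and centrifuged. Supernatant analysed by C18 reverse-phase HPLC with an acetonitrile/acidified water gradient and UV detection (204 and 230 nm). Half-life from exponential decay fit.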

[3] = biological target: Cannabinoid receptor 2 (Mus musculus, UniProt P47936); assay: Displacement of [3H]CP-55,940 from mouse CB2 receptor expressed in HEK293 cells by scintillation counting method; format: cell-based; method in brief: as §1
[4] = biological target: T1, Cannabinoid receptor 1 (Rattus norvegicus, UniProt P20272); assay: Agonist activity at CB1 receptor in rat brain membranes assessed as reduction in forskolin-stimulated cAMP level measured from 3 data points after 30 mins; format: functional, cell membranes, Membrane
[5] = biological target: T1, Cannabinoid receptor 1; assay: Displacement of [3H]CP-55,940 from CB1 receptor in rat brain membranes by scintillation counting method; format: cell membranes, Membrane; method in brief: as §1
[6] = test system: Rattus norvegicus; assay: Hypothermic activity in sc dosed Sprague-Dawley rat measured over 6 hrs post dose; format: functional
[7] = test system: Rattus norvegicus; assay: Hypothermic activity in sc dosed Sprague-Dawley rat assessed as reduction in body temperature at 0.1 mg/kg, sc measured over 6 hrs post dose relative to baseline; format: functional, organism-based
[8] = test system: Rattus norvegicus; assay: Hypothermic activity in sc dosed Sprague-Dawley rat assessed as reduction in body temperature at 0.03 mg/kg, sc measured after 3 hrs post dose relative to baseline; format: functional, organism-based
[9] = biological target: Cannabinoid receptor 1 (Rattus norvegicus) (UniProt P20272); assay: Agonist activity at CB1 receptor in rat brain membranes assessed as reduction in forskolin-stimulated cAMP level after 30 mins relative to CP-55,940; format: functional, cell membranes; details: Membrane
[10] = biological target: T1, Cannabinoid receptor 1; assay: Agonist activity at CB1 receptor in rat brain membranes assessed as reduction in forskolin-stimulated cAMP level measured from 8 data points after 30 mins; format: functional, cell membranes, Membrane
[11] = test system: Rattus norvegicus; assay: Hypothermic activity in sc dosed Sprague-Dawley rat assessed as reduction in body temperature at 0.03 mg/kg, sc measured after 6 hrs post dose relative to baseline; format: functional, organism-based
[12] = Metabolic stability in mouse plasma assessed as esterase-mediated compound hydrolysis measured within 5 hrs by HPLC analysis; format: ADME; method in brief: as §2
[13] = test system: Rattus norvegicus; assay: Hypothermic activity in sc dosed Sprague-Dawley rat assessed as reduction in body temperature at 0.3 mg/kg, sc measured after 12 hrs post dose relative to baseline; format: functional, organism-based

Cannabinoid receptor 2 (Homo sapiens, UniProt P34972), sequence (P34972 whole entry): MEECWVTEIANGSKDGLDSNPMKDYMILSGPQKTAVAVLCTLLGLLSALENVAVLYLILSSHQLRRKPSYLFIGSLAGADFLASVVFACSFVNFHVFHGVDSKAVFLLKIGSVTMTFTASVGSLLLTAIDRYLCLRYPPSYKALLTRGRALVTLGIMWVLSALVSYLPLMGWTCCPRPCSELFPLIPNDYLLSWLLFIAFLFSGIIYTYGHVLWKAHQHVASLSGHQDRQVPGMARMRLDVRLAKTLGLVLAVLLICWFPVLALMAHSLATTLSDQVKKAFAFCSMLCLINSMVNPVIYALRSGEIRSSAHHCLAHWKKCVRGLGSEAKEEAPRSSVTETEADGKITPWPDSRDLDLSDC
Cannabinoid receptor 2 (Mus musculus, UniProt P47936), sequence (P47936 whole entry): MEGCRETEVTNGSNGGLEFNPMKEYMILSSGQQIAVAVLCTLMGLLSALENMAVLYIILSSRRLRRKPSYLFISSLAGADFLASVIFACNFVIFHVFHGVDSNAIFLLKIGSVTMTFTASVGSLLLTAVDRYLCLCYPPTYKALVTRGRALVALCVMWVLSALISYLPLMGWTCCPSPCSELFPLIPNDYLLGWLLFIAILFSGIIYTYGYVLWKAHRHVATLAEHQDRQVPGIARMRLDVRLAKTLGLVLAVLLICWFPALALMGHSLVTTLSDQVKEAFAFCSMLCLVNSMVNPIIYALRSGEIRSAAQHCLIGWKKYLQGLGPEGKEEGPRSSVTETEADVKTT
T1 sequence (P20272 whole entry): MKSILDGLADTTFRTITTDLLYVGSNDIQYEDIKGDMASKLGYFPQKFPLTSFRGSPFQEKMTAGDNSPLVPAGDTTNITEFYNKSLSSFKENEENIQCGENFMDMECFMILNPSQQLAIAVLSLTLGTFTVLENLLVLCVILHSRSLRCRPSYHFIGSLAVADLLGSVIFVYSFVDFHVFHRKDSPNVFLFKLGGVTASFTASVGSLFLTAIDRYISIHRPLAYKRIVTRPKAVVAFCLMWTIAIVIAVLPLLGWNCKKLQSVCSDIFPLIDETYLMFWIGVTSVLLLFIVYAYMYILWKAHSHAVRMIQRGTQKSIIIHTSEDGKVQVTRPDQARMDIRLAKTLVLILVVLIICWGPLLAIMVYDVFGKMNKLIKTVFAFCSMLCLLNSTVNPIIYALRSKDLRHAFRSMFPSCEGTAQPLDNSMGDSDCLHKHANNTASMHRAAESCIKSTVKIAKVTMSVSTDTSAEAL
Cannabinoid receptor 1 (Rattus norvegicus), sequence (P20272 whole entry): as above

Q: What does the source list for `CC1=CC[C@@H]2[C@@H](C1)c1c(O)cc(C(C)(C)C(=O)OCCCCn3ccnc3)cc1OC2(C)C`?
A: Ki [1]: 7.7 nM; t1/2 [2]: 392 min; Ki [3]: 8.2 nM

Q: Which t1/2 [2] does the source give for `CC1=CC[C@@H]2[C@@H](C1)c1c(O)cc(C3(C(=O)OCCCCC#N)CCC3)cc1OC2(C)C` here?
A: 115 min

Q: And the EC50 [4]?
A: 1 to 10 nM

Q: With `CCOC(=O)C(C)(C)c1cc(O)c2c(c1)OC(C)(C)[C@@H]1CC=C(C)C[C@@H]21` as the compound, how does the EC50 [4] read?
A: 1 to 10 nM

Q: Which results are given for `CCCCC(=O)OCC(C)(C)c1cc(O)c2c(c1)OC(C)(C)[C@@H]1CC=C(C)C[C@@H]21`?
A: Ki [1]: 1 nM; t1/2 [2]: 9.5 min; Ki [5]: 0.5 nM; Ki [3]: 1.2 nM

Q: What does the source list for `CCCSC(=O)C(C)(C)c1cc(O)c2c(c1)OC(C)(C)[C@@H]1CC=C(C)C[C@@H]21`?
A: Ki [1]: 0.7 nM; t1/2 [2]: 312 min; Ki [5]: 0.5 nM; Ki [3]: 0.8 nM

Q: Which Ki [1] does the source give for `CC1=CC[C@@H]2[C@@H](C1)c1c(O)cc(C(C)(C)C(=O)OCCCCC#N)cc1OC2(C)C` here?
A: 0.9 nM

Q: What about the t1/2 [2] of the same compound?
A: 40.4 min

Q: What about the Ki [3] of the same compound?
A: 0.1 nM

Q: And the EC50 [4]?
A: 1 to 10 nM

Q: What does the source list for `CC1=CC[C@@H]2[C@@H](C1)c1c(O)cc(CC(=O)OCCCCC#N)cc1OC2(C)C`?
A: t1/2 [2]: 3.2 min; EC50 [4]: 10 to 100 nM

Q: Which results are given for `CC1=CC[C@@H]2[C@@H](C1)c1c(O)cc(C(C)(C)C(=O)OCCBr)cc1OC2(C)C`?
A: Ki [1]: 2.9 nM; Ki [5]: 7.7 nM

Q: For `CC1=CC[C@@H]2[C@@H](C1)c1c(O)cc(C(C)(C)C(=O)OCCCC#N)cc1OC2(C)C`, which Activity [6] is on record?
A: Dose-dependent effect

Q: What about the ED50 [6] of the same compound?
A: 0.034 mg/kg

Q: And the t1/2 [2]?
A: 46.5 min

Q: What about the deltaT [7] of the same compound?
A: < 4.5 °C

Q: What about the Ki [3] of the same compound?
A: 0.8 nM

Q: What about the deltaT [8] of the same compound?
A: 2 °C

Q: And the Emax [9]?
A: 89%

Q: And the EC50 [10]?
A: 0.9 nM

Q: What about the Activity [11] of the same compound?
A: inactive

Q: What about the EC50 [4] of the same compound?
A: < 1 nM

Q: For `CCCCOC(=O)Cc1cc(O)c2c(c1)OC(C)(C)[C@@H]1CC=C(C)C[C@@H]21`, which t1/2 [2] is on record?
A: 0.7 min

Q: What does the source list for `CC1=CC[C@@H]2[C@@H](C1)c1c(O)cc(C(C)(C)C(=O)OCCCCCBr)cc1OC2(C)C`?
A: Ki [1]: 0.6 nM; Ki [5]: 1.2 nM; Ki [3]: 1.1 nM

Q: With `CC1=CC[C@@H]2[C@@H](C1)c1c(O)cc(C3(C(=O)OCCCCBr)CCC3)cc1OC2(C)C` as the compound, how does the t1/2 [2] read?
A: 47.9 min

Q: Which results are given for `COC(=O)C(C)(C)c1cc(O)c2c(c1)OC(C)(C)[C@@H]1CC=C(C)C[C@@H]21`?
A: Ki [1]: 34.5 nM; Ki [3]: 36.9 nM

Q: What does the source list for `CC1=CC[C@@H]2[C@@H](C1)c1c(O)cc(C(C)(C)CO)cc1OC2(C)C`?
A: Ki [1]: > 10000 nM; Ki [3]: > 10000 nM

Q: With `CC1=CC[C@@H]2[C@@H](C1)c1c(O)cc(CC(=O)OCCCCBr)cc1OC2(C)C` as the compound, how does the t1/2 [2] read?
A: 1.7 min

Q: For `CC1=CC[C@@H]2[C@@H](C1)c1c(O)cc(C(C)(C)C(=O)OCCCCBr)cc1OC2(C)C`, which Ki [1] is on record?
A: 0.8 nM

Q: What about the t1/2 [2] of the same compound?
A: 12.9 min

Q: What about the Ki [5] of the same compound?
A: 1.2 nM

Q: What about the Ki [3] of the same compound?
A: 0.9 nM

Q: What does the source list for `CCCCCNC(=O)C(C)(C)c1cc(O)c2c(c1)OC(C)(C)[C@@H]1CC=C(C)C[C@@H]21`?
A: Stability [12]: Stable; EC50 [4]: 1 to 10 nM

Q: Which results are given for `CCCCOC(=O)C1(c2cc(O)c3c(c2)OC(C)(C)[C@@H]2CC=C(C)C[C@@H]32)CCC1`?
A: t1/2 [2]: 36.3 min; EC50 [4]: < 1 nM

Q: What does the source list for `CCCCOC(=O)C(C)(C)c1cc(O)c2c(c1)OC(C)(C)[C@@H]1CC=C(C)C[C@@H]21`?
A: ED50 [6]: 0.37 mg/kg; t1/2 [2]: 12.4 min; Activity [13]: Active; EC50 [4]: < 1 nM

Q: Which Ki [1] does the source give for `CC1=CC[C@@H]2[C@@H](C1)c1c(O)cc(C(C)(C)C(=O)OCCCBr)cc1OC2(C)C` here?
A: 0.7 nM

Q: Which Ki [1] does the source give for `CC1=CC[C@@H]2[C@@H](C1)c1c(O)cc(C(C)(C)C(=O)OCCCn3ccnc3)cc1OC2(C)C` here?
A: 1.3 nM

Q: And the t1/2 [2]?
A: 271 min

Q: And the Ki [3]?
A: 2.1 nM

Q: And the EC50 [4]?
A: 1 to 10 nM
